An excerpt weighted towards active compounds, which were near 5.1% of everything screened.
BAP1 block: blocks human BAP1 ubiquitin-AMC hydrolysis; 0.48% of 72,000 active; calls only at 20 µM; recombinant BAP1, Ub-AMC hydrolysis fluorescence kinetic; stronger effect = lower value;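 active means activity remaining at or below 50% of control, provided the compound also passes the data quality filters; inactive means the rest, including low values that fail the filters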;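 further: 100% = DMSO wells rate and 0% = substrate alone blank rate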
Target sequence (Q92560 whole entry, looked up): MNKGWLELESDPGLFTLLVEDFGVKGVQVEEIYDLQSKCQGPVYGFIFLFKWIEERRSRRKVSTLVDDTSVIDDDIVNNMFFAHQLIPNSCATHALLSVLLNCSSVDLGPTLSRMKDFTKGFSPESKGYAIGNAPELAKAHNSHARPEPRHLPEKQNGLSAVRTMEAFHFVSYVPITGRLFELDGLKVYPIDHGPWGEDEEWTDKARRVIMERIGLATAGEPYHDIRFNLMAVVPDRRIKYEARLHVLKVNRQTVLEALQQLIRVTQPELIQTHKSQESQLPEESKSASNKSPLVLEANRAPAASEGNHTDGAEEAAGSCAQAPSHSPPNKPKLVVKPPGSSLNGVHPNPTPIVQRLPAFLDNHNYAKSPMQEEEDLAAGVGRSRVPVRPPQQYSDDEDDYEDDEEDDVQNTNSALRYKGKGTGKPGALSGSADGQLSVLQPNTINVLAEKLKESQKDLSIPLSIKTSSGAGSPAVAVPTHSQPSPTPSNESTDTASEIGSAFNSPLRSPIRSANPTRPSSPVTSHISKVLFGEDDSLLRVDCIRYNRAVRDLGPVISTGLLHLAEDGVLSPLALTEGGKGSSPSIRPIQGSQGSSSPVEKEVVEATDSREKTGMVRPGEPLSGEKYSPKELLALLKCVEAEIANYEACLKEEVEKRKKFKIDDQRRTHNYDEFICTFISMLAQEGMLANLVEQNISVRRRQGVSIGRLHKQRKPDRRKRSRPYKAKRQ
E coli WT exp: growth inhibitors of E. coli BW25113 wild type; AID 710; OD600 absorbance; 0.15% of 98,000 active; growth inhibition, % at 100 µM;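 active means growth inhibition above about 50% at one test dose, limit read from the data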;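 further: growth measured after 20 h incubation at 37 °C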
Hsp90 inh: displaces geldanamycin probe from tumor Hsp90. P07900. NCI-N417 lysate Hsp90, Cy3B-geldanamycin FP displacement. inhibition, % at 30 µM. 0.35% of 64,000 active. AID 429;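 active means inhibition above 50%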;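 further: 0% = tracer plus lysate wells and 100% = tracer alone without lysate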
M1 ag: agonists of M1 muscarinic receptor; 3% of 64,000 active; AID 626; B-score at 10 µM; CHO-M1 cells, Fluo-4 calcium fluorescence, agonist mode; stronger effect = higher value;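 active means fluorescence rise, raw or as B-score row- and column-corrected plate score, outside the 99.7% band of its plate's samples, either direction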
M1 antagonist: blocks the rat M1 muscarinic receptor response to acetylcholine | CHO-M1 cells, Fluo-4 calcium, ACh EC80 antagonist mode; stronger effect = lower value | B-score at 10 µM | 3.4% of 64,000 active;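 active means calcium fluorescence response, raw or row-and-column corrected B-score, differing from the plate sample mean either way at a set confidence level, mostly lower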
tolC growth inh: blocks growth of E. coli BW25113 tolC mutant | growth inhibition, % at 10 µM (by protocol) | AID 573 | 2.2% of 65,000 active | OD615;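 active means growth inhibition at or above a cutoff equal to the mean over every tested compound plus 3 SD, cut at about 60% in these data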;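 further: growth measured after 20 h incubation at 37 °C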
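Material: E. coli BW25113 ΔtolC::kan, tolC deletion mutant strain. Measure: percent growth inhibition. Schedule: 37 °C, 20 h exposure. Doses: single-point testing at 10 µM. Signal: A615 absorbance measurement. Buffer or medium: kanamycin-containing LB broth (50 µg/mL).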
M1 agonist conf: rat M1 muscarinic agonism, confirmation; fluorescence change (max-min) at 10 µM; AID 1488; CHO-M1 cells, Fluo-4 calcium fluorescence, agonist mode; actives lie on both sides; 19% of 1,700 active; shares compounds with M1 ag;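 active means fluorescence change differs from the solvent-only DMSO control mean at a set confidence level in both duplicate runs; inconclusive means differs from solvent-only control mean in just one of two runs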;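 further: an EC20 dose of acetylcholine follows compound addition during the same imaging run; raw fluorescence intensity difference in instrument units with no normalization to controls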
M4 ag counter: counter-screen for M1 agonists: activity at rat M4 receptor | CHO M4/Gqi5 cells, Fluo-4 calcium fluorescence, agonist mode; actives lie on both sides | fluorescence change (max-min) at 10 µM | AID 1741 | shares compounds with M1 ag | 9% of 1,700 active;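 active means fluorescence change differing from the plate's solvent-only control wells at 99.7% confidence in both duplicates, whether higher or lower; inconclusive means differs from solvent controls in only one of two duplicates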
Active calls of the source: *; i = inactive; ? = inconclusive; nt = no result given.

SMILES | BAP1 block | E coli WT exp | Hsp90 inh | M1 ag | M1 antagonist | tolC growth inh | M1 agonist conf | M4 ag counter
CCCn1c(SCCc2ccccc2)nc2c1c(=O)[nH]c(=O)n2C | i | -5 | -5 | 4.7* | -0.087 | -2 | ? | -60
CCOC(=O)C1CCCN(C(=O)Cc2ccc(C)cc2)C1 (stereo not given) | nt | 0 | nt | nt | nt | nt | nt | nt
CCN1CCN(c2nc3c(C)cccn3c(=O)c2/C=C(\C#N)S(=O)(=O)c2ccccc2)CC1 | i | 6 | -5 | 8.9* | -3 | 4 | 31 | 2.4
CCOC(=O)C1=C(O)CSC1=Nc1ccc(Cl)cc1 | i | 3 | -7 | 3.8* | 1.3 | -13 | ? | ?
CCOc1ccc(S(=O)(=O)n2ccc(C)n2)c2ccccc12 | i | -14 | 0 | 13* | 0.32 | 16 | -12 | -20
N#Cc1c(NC(=O)C2CC(c3ccccc3Cl)=NO2)sc2c1CCC2 (stereo not given) | nt | -1 | nt | nt | nt | nt | nt | nt
COc1ccc(CC(=O)N2CCN(c3ccccn3)CC2)cc1OC | i | -1 | -1 | 0.078 | 1.5 | -6 | nt | nt
COC(=O)CNc1c(-c2ccccn2)nc2ccc(Br)cn12 | nt | 5 | nt | 5.1* | 0.5 | 6 | 27 | -32
O=C(Nc1ccc(Br)cc1)c1ccc(-c2ccccc2)cc1 | i | nt | nt | nt | nt | nt | nt | nt
CN1CCN(Cc2ccc(OCc3ccccc3)cc2)CC1 | i | -4 | -2 | -1.2 | -1.1 | -10 | nt | nt
CCOC(=O)c1sc(NC(=O)c2ccccc2F)nc1C | i | nt | nt | nt | nt | nt | nt | nt
CCCSc1nc2c(c(=O)[nH]c(=O)n2C)n1Cc1ccc(Cl)cc1 | i | nt | nt | nt | nt | nt | nt | nt
O=C1C2CC=CCC2C(=O)N1c1ccc(-c2nc3ccc(N4C(=O)C5CC=CCC5C4=O)cc3[nH]2)cc1 (stereo not given) | i | nt | nt | nt | nt | nt | nt | nt
Cn1c(=O)c2c(nc(SCC#N)n2C)n(C)c1=O | i | nt | nt | nt | nt | nt | nt | nt
Cc1cccn2c(=O)c(/C=C(\C#N)S(=O)(=O)c3ccccc3)c(N3CCC(C(N)=O)CC3)nc12 | nt | 4 | nt | nt | nt | nt | nt | nt
COc1ccc(-n2c(C)c3c(OC)cccc(=O)c3c2C)cc1 | nt | -2 | nt | nt | nt | nt | nt | nt
O=C(Cc1cccs1)N1CCC(c2nc3c(nnn3Cc3ccccc3Cl)c(=O)[nH]2)CC1 | i | -7 | -5 | -0.2 | 0.37 | 36 | nt | nt
CCC(C)[C@H](NC(=O)NCC1CCCO1)C(=O)OC (stereo not given in full) | i | 1 | -3 | 5* | 1 | -22 | -1.9 | -9.1
Cc1onc(-c2ccccc2Cl)c1C(=O)Nc1ccc(-c2cn3cccnc3n2)cc1 | nt | -1 | -2 | 4.4* | 0.42 | -11 | -7.3 | -9.8
COc1ccc(Cl)cc1S(=O)(=O)N1CCN(Cc2ccc3c(c2)OCO3)CC1 | i | -9 | -3 | -0.068 | -0.2 | 14 | nt | nt
Cc1cc(=O)oc2ccc(OCC(=O)N(Cc3ccc(F)cc3)Cc3ccco3)cc12 | i | -17 | 2 | 6.4* | -2.4* | 42 | ? | -37
CCOC(=O)c1cccc(NC(=O)CSc2nc3cccnc3n2C)c1 | i | -3 | 2 | 3.3* | -1.1 | 13 | 0.89 | -26
CCCCN(CCCC)C(=O)CSc1nnc(-c2cc(OC)c(OC)c(OC)c2)o1 | i | -4 | 0 | 4.4* | -1.1 | 71* | ? | ?
COc1cc(C2Nc3ccccc3NC3=C2C(=O)CC(c2ccccc2)C3)ccc1O (stereo not given) | i | nt | nt | nt | nt | nt | nt | nt
COc1ccc(-c2nnc3ccc(SCC(=O)N4CCCCC4)nn23)cc1OC | i | 2 | -3 | -3.5* | 0.049 | -4 | -6.7 | -30
SMILES | BAP1 block | E coli WT exp | Hsp90 inh | M1 ag | M1 antagonist | tolC growth inh | M1 agonist conf | M4 ag counter
N#Cc1c(NC(=O)c2nc3ncccn3n2)sc2c1CCCCC2 | i | -3 | -14 | -1.8* | 0.11 | 14 | ? | -40
N#C/C(C(N)=O)=c1/ccc2c(c1)N1C3=C(CCCC3)CC3CCCCC31N=2 (stereo not given) | i | -29 | 44 | 5.2* | -1.2 | 18 | -22 | -37
CSC1=NCCN1C(=O)c1ccco1 | i | -3 | -2 | 0.48 | 0.14 | -19 | nt | nt
Clc1ccc(N2CCN(c3ncnc4c3oc3ccccc34)CC2)cc1 | nt | nt | -4 | -0.84 | 1.2 | -8 | nt | nt
O=C(NCCc1c[nH]c2ccccc12)c1cnc2sccn2c1=O | i | -2 | 0 | 3.2* | 1.1 | 5 | -14 | ?
COc1cccc2c1OC1(C)CC2NC(=O)N1c1cccc(C(=O)Nc2ccc3c(c2)OCCO3)c1 (stereo not given) | i | -5 | 6 | 7.8* | 0.45 | -7 | -16 | ?
CCCCn1c(=NC(=O)c2cccnc2)c(C(=O)OCC)cc2c(=O)n3ccccc3nc21 | nt | -9 | nt | 8.8* | -0.36 | 3 | -33* | ?
O=C(O)c1ccccc1C(=O)N1CCN(c2ccccc2)CC1 | i | 2 | 0 | -0.74 | 0.35 | 6 | nt | nt
CCOC(CCl)S(=NS(=O)(=O)c1ccccc1)c1ccccc1I (stereo not given) | i | nt | nt | nt | nt | nt | nt | nt
COc1ccc(OC)c(C(=O)COC(=O)c2ccc(C)o2)c1 | nt | -4 | nt | 0.36 | 1.4 | 10 | nt | nt
Cc1cc(C)nc(/N=c2/ssnc2Cl)c1 | i | -4 | -6 | 6.3* | 0.03 | 4 | -7.9 | ?
C=CCn1c(=O)/c(=C/c2cc(OC)c(OC)c(OC)c2)s/c1=C(/C#N)c1nc2ccccc2n1C | nt | -8 | nt | 77* | -0.84 | 2 | ? | 118
Oc1ccc2oc3c(c2c1/C=N/n1cnnc1)CCCC3 | i | -7 | 1 | 1.3* | 1.2 | 4 | ? | -61
CCOC(=O)C1CCN(c2nc3ccccc3nc2C(C#N)C(=O)OC(C)COC)CC1 (stereo not given) | i | 5 | 1 | 6.2* | -0.091 | -18 | ? | -52
C(=N\n1cnc2ccccc21)/c1cccnc1 | nt | 6 | nt | nt | nt | nt | nt | nt
N#Cc1nc(COc2ccccc2)oc1N1CCN(c2cccc(Cl)c2)CC1 | i | -20 | -2 | 4.1* | -0.0079 | 41 | 122* | ?
COc1ccc(OC)c(NC(=O)C2CCCN(S(=O)(=O)c3cccc4cccnc34)C2)c1 (stereo not given) | i | -5 | 3 | 5* | -1.7 | 12 | -33* | -48
CCOC(=O)N1CCC(NCCNC(=O)c2cccs2)CC1 | i | 9 | 0 | 28* | -2.6* | -10 | 256* | ?

Screening results (PubChem BioAssay)
